According to ChEMBL document CHEMBL4513216, “Probing the Open Global Health Chemical Diversity Library for Multistage-Active Starting Points for Next-Generation Antimalarials” (ACS Infect Dis, 2020):

Assay: Toxicity liver stage against HepG2, at 10uM
Assay type: cell-based
Set-up: test concentration 10 uM, cell line HepG2-A16-CD81EGFP
Details: human, HepG2-A16-CD81EGFP cells; read-out: INHIBITION
How it was run: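 Uninfected HepG2-A16-CD81EGFP cells, 3 × 10^3 per well, 1536-well, plated on prespotted compound at 10 μM final, parasite-free screening media added to match infected plates; puromycin 10 μM positive, DMSO 0.5% negative; run in parallel with 48 h PbLuc assay at 37 °C, 5% CO2; viability by CellTiter-Glo luminescence, normalized to controls.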

Compound	cytotoxicity at 10 µM [%]
CO[C@@H]1CCC[C@@H](N(C)C(=O)c2cc(F)ccc2F)[C@H]1O	-5.38
CCCN(Cc1nc(-c2ccoc2)oc1C)CC1CCCO1 (stereo unspecified)	2.4
c1ccc(CCN2CCCC(c3ccnc4nccn34)C2)cc1 (stereo unspecified)	4.22
Cc1cnn(CC(C)NCc2ccc(OCc3cscn3)cc2)c1 (stereo unspecified)	-9.35
O=C(CN1C(=O)c2ccccc2CS1(=O)=O)c1ccccc1	15.3
CN(c1ncc(C(N)=O)cc1Cl)C1CCC(c2ccccc2)CC1 (stereo unspecified)	38.8
Cn1c(-c2ccccc2Cl)nc2cc(C(=O)NCC3(C)COC3)cnc21	1.59
CCOCc1nc2c(c(N(C)Cc3snnc3C)n1)CCNCC2	10.7
CN(C)CCCNCCC(Cc1ccccc1)C1CCOC(C)(C)C1 (stereo unspecified)	-4.08
CC(=O)Nc1ccc(Oc2ccc3c(c2)OCO3)nc1	-8.6
COCc1cn(C2CCN(C(=O)Cc3ccsc3)CC2)nn1	-4.2
O=C(c1ccc(-n2cccn2)cc1Cl)N1CCCC(O)(CO)C1 (stereo unspecified)	-0.226
Cc1nc(NCc2ccc(C)o2)cc(C(=O)N2CCOCC2)n1	-2.03
CCc1cc(NCCCN(C)C2CCCC2)ncn1	1.75
Cc1nc(C)c(C(=O)N2CCCC2(C)C(=O)NC2CCCC2)s1 (stereo unspecified)	-1.13
Cc1cc(C(=O)N2CCN(c3nc4c(F)cccc4s3)CC2)no1	-3.64
COc1ccc(OC2CCN(C(=O)CCc3n[nH]c(C)n3)CC2)cc1	4.66
CC(O)CCN(C)C(=O)Nc1ccc(Br)cc1 (stereo unspecified)	-2.1
CC(=O)N1CCC2(CC1)[C@@H]1CN(C(=O)N(C)C)C[C@@H]1C(=O)N2C	2.38
CC(C)CCNC(=O)c1ccc(Cl)c(NS(C)(=O)=O)c1	2.2
O=C(NCCn1nc2ccccn2c1=O)c1cc(C2CC2)[nH]n1	0.763

Compound	cytotoxicity at 10 µM [%]
CC(C)N1CCCC2(CCN(C(=O)CCCn3cccn3)C2)C1=O (stereo unspecified)	0.264
CS(=O)(=O)N1CCC(c2cncc(Cl)n2)CC1	16
CCOCc1nc2c(c(NCCNC(C)=O)n1)CCN(C(C)=O)CC2	9.93
Cc1nc(Nc2cnccn2)cc(C2CCCN(C(C)C)C2)n1 (stereo unspecified)	-9.03
CCc1noc(CN(C)Cc2ccc(N3CCCCC3)cc2)n1	-5.88
Cc1cnc(C(=O)N2CCCC(Cn3cc(CC(C)C)nn3)C2)cn1 (stereo unspecified)	1.33
CN1CCC2(CC1)CN(Cc1ccc(C3CCCCO3)o1)CCCN2C (stereo unspecified)	-5.35
CCOc1ccc(C#N)cc1NC(=O)N1CCC(n2cncn2)CC1	20.3
Cc1cc(CC(=O)N(C)Cc2cccc(OC(C)C)c2)n[nH]1	1.1
COc1ccc(CN2C[C@@H]3COC[C@]3(CN(C)C)C2)cc1	-1.75
CN1CCN(S(=O)(=O)c2ncn(C)c2Cl)CC1	6.84
NC(=O)C1CCN(C(=O)NCc2ccccc2-n2cccn2)C1 (stereo unspecified)	-18.4
Cc1nnc(CN2CCCC(c3noc(C4CC4)n3)C2)o1 (stereo unspecified)	-16
CN1CC(c2cc(O)nc(NCc3ccccc3Cl)n2)CC1=O (stereo unspecified)	-20.2
COc1ccc(-c2nc(C3CCNCC3)cc3c2ncn3C)cc1	-124
Cc1nc2c(c(NCC(c3ccccc3C)N(C)C)n1)CCNC2 (stereo unspecified)	19.2
CCCc1cc(N2CCCCC2Cn2cc(C)cn2)n2ncnc2n1 (stereo unspecified)	-0.554
Cn1c(CNCC2CCCN2c2cccnn2)nc2ccccc21 (stereo unspecified)	-18.2
CCOc1ccc2[nH]c(=O)c(CN3CCC(n4cnnc4)CC3)cc2c1	-0.966
Cc1cccc(CN2C(=O)CCC23CCN(Cc2cccn2C)CC3)n1	5.61
O=C(NCc1ncc(-c2ccccc2)o1)NC1CCC(O)CC1 (stereo unspecified)	-41.8

Compound	cytotoxicity at 10 µM [%]
CNc1cccc(C2CCCN(C(=O)c3cscn3)C2)n1 (stereo unspecified)	-11.3
CN(CCCOc1ccccc1Cl)C(=O)CN1C(=O)CCNC1=O	-1.97
O=C1NC(c2ccccc2)=N[C@@]12CC[C@@H]1CN(Cc3ccncc3)C[C@@H]12	11.9
c1cnc(NCc2ncn3c2CN(Cc2cccnc2)CCC3)nc1	-8.81
Cc1cc(C(=O)NCCC(C)C)ccc1NS(C)(=O)=O	7.04
COC(=O)c1ccc(CN2CCC(c3noc(C)n3)CC2)s1	-1.51
CN1CCN(c2ccc3ccc(C(=O)N4CCCCO4)cn23)CC1	-7.3
CN(C)Cc1csc(-c2nccn2Cc2ccc(C(=O)O)cc2)c1	-1.3
NC(c1ccc(Cl)cc1)c1cccs1 (stereo unspecified)	-17.1
COc1ccc(C)cc1C(=O)N1C[C@@H](CN(C)CCO)[C@@H](CO)C1	-0.828
c1ccc(CC2(CNCc3ncc[nH]3)CCC2)cc1	0.458
O=C(NCc1ccncc1)C1CN(c2nc3ccccc3s2)CCN1 (stereo unspecified)	-105
COc1ccccc1CN1CC[C@H]2[C@@H](C1)[C@H](c1ccsc1)CN2C(C)=O	-12.4
CC(C)c1cc(NC2CCN(C(=O)N3CCCC3)CC2)ncn1	10.2
CCC1=N[C@@]2(CC[C@@H]3CN(S(=O)(=O)CC)C[C@@H]32)C(=O)N1CC	5.22
CCc1nccn1C1CCCN(C(=O)CCCc2ccccn2)C1 (stereo unspecified)	-18.7
CC(C)[C@H]1CN(Cc2c[nH]cn2)C[C@@H]1NC(=O)CC1CCC1	-39
CNC(=O)Cc1csc(NC(=O)C2CSCCC(=O)N2)n1 (stereo unspecified)	-4.94
CC(C)c1cc(N(C)Cc2noc(C3CCCC3)n2)n2nccc2n1	-0.0395
O=C(c1ccc(F)cc1F)N1C[C@@H]2CC[C@H]1CN(Cc1ccccc1)C2	5.04
CN(C)C(=O)NC1COC2(CCN(Cc3nccn3C)CC2)C1 (stereo unspecified)	9.48

Compound	cytotoxicity at 10 µM [%]
O=C(c1cnccn1)N1C[C@@H]2CN(Cc3cccnc3)CCO[C@@H]2C1	2.89
CSCCNC(=O)C1CCC(=O)N(C2CCCC2)C1 (stereo unspecified)	-3.75
CN1CC(Oc2ccccc2)=NC(SCC(=O)Nc2ccc(Cl)cc2)=N1	-10.2
c1cc(-c2nnc([C@H]3CCNC3)o2)ccn1	4.82
CNc1cc(N2CCCC2CNCc2ccc(C)o2)ncn1 (stereo unspecified)	-2.69
CN(C)C(=O)c1cc(-c2ccccc2)[nH]n1	-4.5
CC(=O)NC1CCCN(C(=O)NCc2cc[nH]n2)C1 (stereo unspecified)	-11.5
Cn1cc(CN2C[C@@H]3OCCN(c4ncccn4)[C@@H]3C2)cn1	-75.1
Cc1cccc(CN2Cc3[nH]nc(COCc4nccs4)c3C2)n1	-7.12
O=C(Nc1ccc(CCN2CCC(O)CC2)cc1)Nc1cccnc1	-7.15
O=C(CCNc1ncccn1)N1CCC(Nc2cccnn2)CC1	-12.9
COc1ccccc1OCC(=O)NS(=O)(=O)c1ccc(F)cc1F	8.68
O=C(NCC1(N2CCOCC2)CCSC1)Nc1ccc(F)cc1 (stereo unspecified)	-10.2
CN(Cc1ncc(C(C)(C)C)o1)C1CCCN(c2cccnn2)C1 (stereo unspecified)	-16.1
O=C(NCCc1c[nH]cn1)c1ccccc1C1CCNC1 (stereo unspecified)	12.8
O=C(NCC(=O)N1CCCCC1)c1ccc(Cl)cc1I	-11.5
CC(=O)N1CCC2(CCCN(S(=O)(=O)c3ccc(F)cc3)C2)C1 (stereo unspecified)	2.26
Cc1ccoc1C(=O)N1CC[C@H]2[C@H](C[C@@H](CN3CCCC3)N2C)C1	4.42
